{"source": "paper PMC9357092", "about": "(Clinical Cancer Research, 2022)", "key": {"[1]": {"experiment": "In vitro metabolism in pooled human intestine microsomes", "type": "in vitro ADME", "method_in_brief": "(§1)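 Test compound (0.5 to 50 μmol/L) incubated with pooled human microsomes (0.4 mg/mL) at 37°C for 30 minutes. Overall drug disappearance velocity plotted against initial concentration and fitted to the Michaelis–Menten equation by nonlinear regression. Intrinsic clearance was taken as Vmax/Km.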"}, "[2]": {"experiment": "Binding to human brain tissue", "type": "in vitro ADME", "settings": "pooled human brain tissue"}, "[3]": {"experiment": "Bidirectional transwell permeability, parental MDCKII monolayer", "type": "in vitro ADME", "settings": "dog, MDCK, pH 7.4, Intrinsic passive transcellular permeability (Papp,A-B/λ), unbound and unionized drug"}, "[4]": {"experiment": "Observed clinical plasma, CSF and brain metastasis pharmacokinetics in patients", "type": "in vivo, human"}, "[5]": {"experiment": "In vitro metabolism in pooled human liver microsomes", "type": "in vitro ADME", "method_in_brief": "as §1"}, "[6]": {"system": "HER2-positive breast cancer", "settings": "cited from earlier work; for Cumulative incidence of intervention for CNS metastases: NALA phase III, each drug plus capecitabine, P = 0.043; for CNS objective response rate, monotherapy: pretreated HER2-positive breast cancer patients with progressive brain metastases"}, "[7]": {"experiment": "Binding to human plasma proteins", "type": "in vitro ADME", "settings": "pooled human plasma"}, "[8]": {"set-up": "species or system human", "settings": "IVIVE predicted"}, "[9]": {"settings": "cited from earlier work; for Observed CSF concentration (mean) / Observed CSF Kp,uu, geometric mean: 13 patients; for Observed CSF concentration (mean): 300 mg twice daily with trastuzumab and capecitabine, 2-5 hours postdosing"}, "[10]": {"experiment": "Whole-body-4Brain PBPK model simulation of plasma and CNS pharmacokinetics", "set-up": "species or system human", "settings": "PBPK input; for fa: assigned based on observed data; for Ka: first-order absorption rate constant; for Ka / Lag time: observed"}, "[11]": {"experiment": "Blood-to-plasma partition ratio", "type": "in vitro ADME", "settings": "blood and plasma"}, "HER2 kinase": {"target": "HER2 kinase", "settings": "read-out: IC50 for inhibition of HER2 kinase; ADP-Glo assay; cited from earlier work"}}, "note": "Where “and” joins values, the source holds several entries; their conditions need not be identical. Equal entries are not always repeated. Where two headings read alike, the source gives them in different places."}
{"molecule": "CS(=O)(=O)CCNCc1ccc(-c2ccc3ncnc(Nc4ccc(OCc5cccc(F)c5)c(Cl)c4)c3c2)o1", "note": "[lapatinib]", "values": [{"measurement": "microsomal CLint", "setting": "[1]", "result": 5.66, "unit": "µL/min/mg"}, {"measurement": "fraction unbound", "setting": "[2]", "result": 0.0004}, {"measurement": "Papp A→B at 1 h, 1 μmol/L", "setting": "[3]", "result": 4.14, "unit": "×10⁻⁶ cm/s"}, {"measurement": "Estimated CSF Kp,uu from observed data", "setting": "[4]; two patients, assuming fraction unbound in plasma 0.014, data of ref 27", "result": 0.092}, {"measurement": "microsomal CLint", "setting": "[5]", "result": 22.8, "unit": "µL/min/mg"}, {"measurement": "Cumulative incidence of intervention for CNS metastases", "setting": "[6]", "result": 29.2, "unit": "%"}, {"measurement": "CNS response rate, combined with stereotactic radiosurgery", "setting": "[6]", "result": 75, "unit": "%"}, {"measurement": "CNS response rate, combined with whole-brain radiation therapy", "setting": "[6]", "result": 79, "unit": "%"}, {"measurement": "CNS objective response rate, monotherapy", "setting": "[6]", "result": 6, "unit": "%"}, {"measurement": "fraction unbound", "setting": "[7]", "result": 0.014}]}
{"molecule": "CCOc1cc2ncc(C#N)c(Nc3ccc(OCc4ccccn4)c(Cl)c3)c2cc1NC(=O)/C=C/CN(C)C", "note": "[neratinib]", "values": [{"measurement": "microsomal CLint", "setting": "[1]", "result": 24.6, "unit": "µL/min/mg"}, {"measurement": "fraction unbound", "setting": "[2]", "result": 0.004}, {"measurement": "Papp A→B at 1 h, 1 μmol/L", "setting": "[3]", "result": 13.5, "unit": "×10⁻⁶ cm/s"}, {"measurement": "Ratio of BBB passive clearance (PSB) to active efflux clearance (CLefflux,BBB)", "setting": "[8]", "result": "[…]"}, {"measurement": "Observed total plasma concentration", "setting": "[9]; 2 patients, 240 mg once daily", "result": "[…]"}, {"measurement": "Unbound plasma concentration corresponding to observed total", "setting": "[4]; 2 patients, assuming fraction unbound in plasma 0.007, data of ref 28", "result": "0.43 nM and 0.67 nM"}, {"measurement": "microsomal CLint", "setting": "[5]", "result": 39, "unit": "µL/min/mg"}, {"measurement": "fa", "setting": "[10]", "result": 0.2}, {"measurement": "Ka", "setting": "[10]", "result": 0.25}, {"measurement": "Lag time", "setting": "[10]", "result": 0.8, "unit": "h"}, {"measurement": "blood plasma ratio", "setting": "[11]", "result": "[…]"}, {"measurement": "Disease-free survival vs placebo, HR", "setting": "[6]; ExteNET, 240 mg once daily, 1 year, 95% CI 0.46-0.84", "result": 0.63}, {"measurement": "Cumulative incidence of CNS metastases vs placebo", "setting": "[6]; ExteNET, 240 mg once daily, 1 year", "result": "no statistically significant difference"}, {"measurement": "Cumulative incidence of intervention for CNS metastases", "setting": "[6]", "result": 22.8, "unit": "%"}, {"measurement": "Time to CNS metastases, hazard ratio", "setting": "[6]; NEfERT-T, neratinib plus paclitaxel vs trastuzumab plus paclitaxel, 95% CI 0.26-0.78", "result": "[…]"}, {"measurement": "Incidence of symptomatic or progressive CNS recurrence", "setting": "[6]; NEfERT-T, neratinib plus paclitaxel vs trastuzumab plus paclitaxel", "result": 8.3, "unit": "%"}, {"measurement": "CNS objective response rate, monotherapy", "setting": "[6]", "result": 8, "unit": "%"}, {"measurement": "fraction unbound", "setting": "[7]", "result": 0.007}, {"measurement": "IC50", "setting": "HER2 kinase", "result": "[…]"}]}
{"molecule": "Cc1cc(Nc2ncnc3ccc(NC4=NC(C)(C)CO4)cc23)ccc1Oc1ccn2ncnc2c1", "note": "[tucatinib]", "values": [{"measurement": "microsomal CLint", "setting": "[1]", "result": 4.5, "unit": "µL/min/mg"}, {"measurement": "fraction unbound", "setting": "[2]", "result": 0.015}, {"measurement": "Papp A→B at 1 h, 1 μmol/L", "setting": "[3]", "result": 13.3, "unit": "×10⁻⁶ cm/s"}, {"measurement": "Ratio of BBB passive clearance (PSB) to active efflux clearance (CLefflux,BBB)", "setting": "[8]", "result": 0.83}, {"measurement": "Observed CSF concentration (mean)", "setting": "[9]; cycle 1 day 1", "result": 10.9, "unit": "nmol/L"}, {"measurement": "Observed CSF concentration (mean)", "setting": "[9]; cycle 2 day 1", "result": 21.6, "unit": "nmol/L"}, {"measurement": "Observed CSF Kp,uu, geometric mean", "setting": "[9]; cycle 1 day 1", "result": 0.51}, {"measurement": "Observed CSF Kp,uu, geometric mean", "setting": "[9]; cycle 2 day 1", "result": 0.76}, {"measurement": "microsomal CLint", "setting": "[5]", "result": 41.8, "unit": "µL/min/mg"}, {"measurement": "fa", "setting": "[10]", "result": 0.5}, {"measurement": "Ka", "setting": "[10]", "result": 0.8}, {"measurement": "Lag time", "setting": "[10]", "result": 0.6, "unit": "h"}, {"measurement": "blood plasma ratio", "setting": "[11]", "result": 0.93}, {"measurement": "Risk of intracranial progression or death, HR", "setting": "[6]; HER2CLIMB, tucatinib added to trastuzumab and capecitabine, 95% CI 0.22-0.48", "result": 0.32}, {"measurement": "Risk of death, HR", "setting": "[6]; HER2CLIMB, tucatinib added to trastuzumab and capecitabine, 95% CI 0.40-0.85", "result": 0.58}, {"measurement": "fraction unbound", "setting": "[7]", "result": 0.03}, {"measurement": "IC50", "setting": "HER2 kinase", "result": 6.9, "unit": "nM"}]}
